pIC50: −log10 of the molar value. Active and inactive are the calls of the source. The rule behind the calls is not given here.
Experiments:
[1] = biological target: Neuronal acetylcholine receptor; alpha9/alpha10 (Homo sapiens, UniProt Q9GZZ6+Q9UGM1); experiment: Inhibition of human alpha9alpha10 nAChR expressed in xenopus oocytes assessed as inhibition of Ach- induced response at -70 mV holding potential and measured for 1 to 5 days in presence of Ach stimulation by voltage-clamp based electrophysiological method; format: cell-based, Oocyte
Chain of Neuronal acetylcholine receptor; alpha9/alpha10 (Q9UGM1 whole entry): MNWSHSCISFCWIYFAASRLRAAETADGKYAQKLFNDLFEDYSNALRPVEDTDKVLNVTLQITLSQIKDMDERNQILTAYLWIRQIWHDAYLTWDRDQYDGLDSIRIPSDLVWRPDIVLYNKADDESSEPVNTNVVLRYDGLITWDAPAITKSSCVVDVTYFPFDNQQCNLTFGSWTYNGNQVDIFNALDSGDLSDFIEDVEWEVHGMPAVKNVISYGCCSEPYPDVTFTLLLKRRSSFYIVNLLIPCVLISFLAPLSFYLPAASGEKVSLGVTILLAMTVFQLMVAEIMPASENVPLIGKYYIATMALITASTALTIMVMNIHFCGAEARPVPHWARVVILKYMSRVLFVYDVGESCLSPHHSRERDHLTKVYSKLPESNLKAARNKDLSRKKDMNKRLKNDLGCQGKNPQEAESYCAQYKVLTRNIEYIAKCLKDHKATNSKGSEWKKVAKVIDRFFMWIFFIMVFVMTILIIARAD
Chain of Neuronal acetylcholine receptor; alpha9/alpha10 (Q9GZZ6 whole entry): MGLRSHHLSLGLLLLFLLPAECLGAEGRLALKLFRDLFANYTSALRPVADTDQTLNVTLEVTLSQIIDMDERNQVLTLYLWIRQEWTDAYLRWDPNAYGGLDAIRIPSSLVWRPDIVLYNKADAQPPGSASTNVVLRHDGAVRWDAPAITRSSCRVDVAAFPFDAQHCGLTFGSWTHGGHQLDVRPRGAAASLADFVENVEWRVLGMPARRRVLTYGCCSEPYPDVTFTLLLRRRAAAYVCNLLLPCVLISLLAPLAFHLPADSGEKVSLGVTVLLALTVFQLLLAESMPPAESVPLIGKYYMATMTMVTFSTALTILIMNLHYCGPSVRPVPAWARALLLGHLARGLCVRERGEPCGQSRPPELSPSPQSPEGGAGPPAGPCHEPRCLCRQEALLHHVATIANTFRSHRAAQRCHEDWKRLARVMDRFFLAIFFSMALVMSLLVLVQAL
Procedure, shortened: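 Two-electrode voltage clamp on Xenopus oocytes expressing human α9α10, recorded 1–5 d after injection. Held at −70 mV at room temperature in Ca²⁺-containing ND-96. A 1 s pulse of 100 µM ACh was given every 60 s and peptide was flowed on. IC50 with 95% CI from 3–5 separate oocytes.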

[2] = biological target: Neuronal acetylcholine receptor; alpha3/beta2 (Homo sapiens, UniProt P17787+P32297); experiment: Inhibition of human alpha3beta2 nAChR expressed in xenopus oocytes assessed as inhibition of Ach- induced response at -70 mV holding potential and measured for 1 to 5 days in presence of Ach stimulation by voltage-clamp based electrophysiological method; format: cell-based, Oocyte
Procedure, shortened: (§1)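 Xenopus oocytes expressing cloned rat or human nAChR subtypes, recorded 1–5 d after injection. Held at −70 mV at room temperature and pulsed with ACh for 1 s every 60 s while peptide was flowed on. Where noted, Ba²⁺ replaced Ca²⁺ to limit current run-up after block. Values from 3–5 separate oocytes.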

[3] = Inhibition of human alpha1beta1deltaepsilon nAChR expressed in xenopus oocytes assessed as inhibition of Ach- induced response at -70 mV holding potential and measured for 1 to 5 days in presence of Ach stimulation by voltage-clamp based electrophysiological method; format: cell-based; details: Oocyte; procedure, shortened: as §1
[4] = biological target: Nicotinic acetylcholine receptor alpha6/alpha3/beta4 (Rattus norvegicus, UniProt P04757+P12392+P43143); experiment: Inhibition of rat alpha6/alpha3beta4 nAChR expressed in xenopus oocytes assessed as inhibition of Ach- induced response at -70 mV holding potential and measured for 1 to 5 days in presence of Ach stimulation by voltage-clamp based electrophysiological method; format: cell-based, Oocyte; procedure, shortened: as §1
[5] = biological target: Neuronal acetylcholine receptor; alpha2/beta2 (Homo sapiens, UniProt P17787+Q15822); experiment: Inhibition of human alpha2beta2 nAChR expressed in xenopus oocytes assessed as inhibition of Ach- induced response at -70 mV holding potential and measured for 1 to 5 days in presence of Ach stimulation by voltage-clamp based electrophysiological method; format: cell-based, Oocyte; procedure, shortened: as §1
[6] = Inhibition of human alpha6/alpha3beta2beta3 nAChR expressed in xenopus oocytes assessed as inhibition of Ach- induced response at -70 mV holding potential and measured for 1 to 5 days in presence of Ach stimulation by voltage-clamp based electrophysiological method; format: cell-based; details: Oocyte; procedure, shortened: as §1
[7] = biological target: Nicotinic acetylcholine receptor alpha6/alpha3/beta2/beta3 (Rattus norvegicus, UniProt P04757+P12390+P12391+P43143); experiment: Inhibition of rat alpha6/alpha3beta2beta3 nAChR expressed in xenopus oocytes assessed as inhibition of Ach- induced response at -70 mV holding potential and measured for 1 to 5 days in presence of Ach stimulation by voltage-clamp based electrophysiological method; format: cell-based, Oocyte; procedure, shortened: as §1
Mus musculus = experiment: Analgesic activity against oxaliplatin-induced peripheral neuropathic pain mouse model assessed as reversal of oxaliplatin-induced cold allodynia by measuring withdrawal latency at 4 to 40 microg/kg, sc for 22 days (5 days per week) and measured after 24 hrs post-injection by cold-plate test chamber analysis; format: functional, organism-based; details: dose 4-40 µg/kg, time 22.0 day
Procedure, shortened: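 Mice, 8 per group. Oxaliplatin 3.5 mg/kg i.p. and peptide 4 or 40 µg/kg s.c., both in sterile 0.9% NaCl, given daily Wed–Fri and Mon–Tue through day 22; controls received saline. Cold allodynia tested on days 8, 15 and 22, 24 h after the last injection. Cold plate: 2–5 min acclimation at 23 °C, then cooled 10 °C/min until both forepaws lifted with shaking or licking. Mean ± SEM versus vehicle.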

[8] = biological target: Neuronal acetylcholine receptor; alpha4/beta2 (Rattus norvegicus, UniProt P09483+P12390); experiment: Inhibition of rat alpha4beta2 nAChR expressed in xenopus oocytes assessed as inhibition of Ach- induced response at -70 mV holding potential and measured for 1 to 5 days in presence of Ach stimulation by voltage-clamp based electrophysiological method; format: cell-based, Oocyte; procedure, shortened: as §1
Chain of Neuronal acetylcholine receptor; alpha4/beta2 (Rattus norvegicus, UniProt P09483+P12390) (P09483 whole entry): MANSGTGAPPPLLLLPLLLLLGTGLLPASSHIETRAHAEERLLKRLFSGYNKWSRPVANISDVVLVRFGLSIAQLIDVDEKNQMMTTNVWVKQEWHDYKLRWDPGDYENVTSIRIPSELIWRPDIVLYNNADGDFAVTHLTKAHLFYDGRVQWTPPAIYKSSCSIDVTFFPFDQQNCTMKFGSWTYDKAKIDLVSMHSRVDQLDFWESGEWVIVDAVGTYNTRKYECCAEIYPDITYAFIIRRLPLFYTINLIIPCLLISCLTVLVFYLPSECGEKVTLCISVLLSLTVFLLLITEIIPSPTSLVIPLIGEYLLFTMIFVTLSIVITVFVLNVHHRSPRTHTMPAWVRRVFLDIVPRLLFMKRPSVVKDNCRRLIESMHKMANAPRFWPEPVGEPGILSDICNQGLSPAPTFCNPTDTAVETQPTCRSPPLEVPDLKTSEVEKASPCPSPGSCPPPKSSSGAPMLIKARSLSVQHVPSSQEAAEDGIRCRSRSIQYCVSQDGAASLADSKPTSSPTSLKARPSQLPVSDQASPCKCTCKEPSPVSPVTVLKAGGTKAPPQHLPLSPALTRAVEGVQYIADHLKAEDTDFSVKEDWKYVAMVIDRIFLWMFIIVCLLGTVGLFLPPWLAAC
Chain of Neuronal acetylcholine receptor; alpha4/beta2 (Rattus norvegicus, UniProt P09483+P12390) (P12390 whole entry): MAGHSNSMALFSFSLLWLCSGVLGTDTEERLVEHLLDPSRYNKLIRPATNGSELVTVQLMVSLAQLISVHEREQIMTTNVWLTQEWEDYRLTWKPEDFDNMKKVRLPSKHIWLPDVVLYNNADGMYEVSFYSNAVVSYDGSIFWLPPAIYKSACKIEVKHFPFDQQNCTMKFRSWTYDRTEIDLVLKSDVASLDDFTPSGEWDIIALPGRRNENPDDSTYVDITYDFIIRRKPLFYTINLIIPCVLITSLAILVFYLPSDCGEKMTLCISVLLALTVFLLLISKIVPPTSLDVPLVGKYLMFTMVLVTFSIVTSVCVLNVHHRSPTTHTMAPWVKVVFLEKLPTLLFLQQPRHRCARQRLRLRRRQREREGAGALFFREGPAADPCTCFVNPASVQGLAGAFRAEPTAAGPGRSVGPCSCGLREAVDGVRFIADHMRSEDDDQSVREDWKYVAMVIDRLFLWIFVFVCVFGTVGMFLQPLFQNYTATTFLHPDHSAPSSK

[9] = biological target: Nicotinic acetylcholine receptor alpha9/alpha10 (Rattus norvegicus, UniProt P43144+Q9JLB5); format: cell-based, Oocyte
Chain of Nicotinic acetylcholine receptor alpha9/alpha10 (P43144 whole entry): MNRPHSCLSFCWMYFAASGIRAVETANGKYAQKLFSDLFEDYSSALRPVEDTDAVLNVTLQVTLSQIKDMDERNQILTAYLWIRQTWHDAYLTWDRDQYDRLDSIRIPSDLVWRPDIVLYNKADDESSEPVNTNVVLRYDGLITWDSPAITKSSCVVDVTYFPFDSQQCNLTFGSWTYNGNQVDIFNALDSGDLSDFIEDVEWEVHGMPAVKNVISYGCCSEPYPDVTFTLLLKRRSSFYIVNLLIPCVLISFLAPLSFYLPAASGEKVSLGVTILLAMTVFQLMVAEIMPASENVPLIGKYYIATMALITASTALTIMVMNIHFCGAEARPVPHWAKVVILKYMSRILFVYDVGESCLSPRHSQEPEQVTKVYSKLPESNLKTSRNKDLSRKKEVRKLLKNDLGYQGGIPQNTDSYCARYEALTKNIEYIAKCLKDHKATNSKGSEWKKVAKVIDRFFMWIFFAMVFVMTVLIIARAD
Chain of Nicotinic acetylcholine receptor alpha9/alpha10 (Q9JLB5 whole entry): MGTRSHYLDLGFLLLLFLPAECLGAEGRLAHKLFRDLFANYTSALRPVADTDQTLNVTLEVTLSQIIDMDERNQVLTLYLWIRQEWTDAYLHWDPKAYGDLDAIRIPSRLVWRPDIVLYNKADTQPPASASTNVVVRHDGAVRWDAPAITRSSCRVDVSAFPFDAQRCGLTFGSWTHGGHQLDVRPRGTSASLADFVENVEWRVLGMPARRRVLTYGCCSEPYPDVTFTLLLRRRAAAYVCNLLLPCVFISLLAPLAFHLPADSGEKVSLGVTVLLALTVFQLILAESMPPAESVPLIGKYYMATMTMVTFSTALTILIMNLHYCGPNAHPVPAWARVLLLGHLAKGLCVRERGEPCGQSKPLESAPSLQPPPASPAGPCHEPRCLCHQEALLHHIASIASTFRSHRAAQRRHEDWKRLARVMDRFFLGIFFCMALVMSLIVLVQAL

[10] = biological target: Neuronal acetylcholine receptor; alpha4/beta2 (Homo sapiens, UniProt P17787+P43681); experiment: Inhibition of human alpha4beta2 nAChR expressed in xenopus oocytes assessed as inhibition of Ach- induced response at -70 mV holding potential and measured for 1 to 5 days in presence of Ach stimulation by voltage-clamp based electrophysiological method; format: cell-based, Oocyte; procedure, shortened: as §1
[11] = biological target: Neuronal acetylcholine receptor; alpha3/beta2 (Rattus norvegicus, UniProt P04757+P12390); experiment: Inhibition of rat alpha3beta2 nAChR expressed in xenopus oocytes assessed as inhibition of Ach- induced response at -70 mV holding potential and measured for 1 to 5 days in presence of Ach stimulation by voltage-clamp based electrophysiological method; format: cell-based, Oocyte; procedure, shortened: as §1
[12] = biological target: Neuronal acetylcholine receptor; alpha2/beta4 (Rattus norvegicus, UniProt P12389+P12392); experiment: Inhibition of rat alpha2beta4 nAChR expressed in xenopus oocytes assessed as inhibition of Ach- induced response at -70 mV holding potential and measured for 1 to 5 days in presence of Ach stimulation by voltage-clamp based electrophysiological method; format: cell-based, Oocyte; procedure, shortened: as §1
[13] = biological target: Neuronal acetylcholine receptor; alpha2/beta4 (Homo sapiens, UniProt P30926+Q15822); experiment: Inhibition of human alpha2beta4 nAChR expressed in xenopus oocytes assessed as inhibition of Ach- induced response at -70 mV holding potential and measured for 1 to 5 days in presence of Ach stimulation by voltage-clamp based electrophysiological method; format: cell-based, Oocyte; procedure, shortened: as §1
[14] = biological target: Neuronal acetylcholine receptor; alpha2/beta2 (Rattus norvegicus, UniProt P12389+P12390); experiment: Inhibition of rat alpha2beta2 nAChR expressed in xenopus oocytes assessed as inhibition of Ach- induced response at -70 mV holding potential and measured for 1 to 5 days in presence of Ach stimulation by voltage-clamp based electrophysiological method; format: cell-based, Oocyte; procedure, shortened: as §1
[15] = biological target: Neuronal acetylcholine receptor subunit alpha-7 (Rattus norvegicus, UniProt Q05941); experiment: Inhibition of rat alpha7 nAChR expressed in xenopus oocytes assessed as inhibition of Ach- induced response at -70 mV holding potential and measured for 1 to 5 days in presence of Ach stimulation by voltage-clamp based electrophysiological method; format: cell-based, Oocyte; procedure, shortened: as §1
Chain of Neuronal acetylcholine receptor subunit alpha-7 (Rattus norvegicus, UniProt Q05941) (Q05941 whole entry): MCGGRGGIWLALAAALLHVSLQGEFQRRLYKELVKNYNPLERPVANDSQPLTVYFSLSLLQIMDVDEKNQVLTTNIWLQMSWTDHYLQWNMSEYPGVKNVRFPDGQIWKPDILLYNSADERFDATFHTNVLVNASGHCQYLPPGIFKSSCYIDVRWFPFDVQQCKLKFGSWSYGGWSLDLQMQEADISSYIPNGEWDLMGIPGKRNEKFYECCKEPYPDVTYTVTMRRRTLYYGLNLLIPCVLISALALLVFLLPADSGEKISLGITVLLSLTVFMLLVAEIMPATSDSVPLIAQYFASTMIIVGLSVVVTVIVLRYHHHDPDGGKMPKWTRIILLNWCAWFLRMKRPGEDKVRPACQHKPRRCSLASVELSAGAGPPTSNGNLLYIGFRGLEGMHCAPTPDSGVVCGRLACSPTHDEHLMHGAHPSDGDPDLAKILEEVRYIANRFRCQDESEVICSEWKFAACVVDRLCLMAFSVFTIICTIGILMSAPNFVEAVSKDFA

[16] = biological target: Neuronal acetylcholine receptor; alpha3/beta4 (Rattus norvegicus, UniProt P04757+P12392); experiment: Inhibition of rat alpha3beta4 nAChR expressed in xenopus oocytes assessed as inhibition of Ach- induced response at -70 mV holding potential and measured for 1 to 5 days in presence of Ach stimulation by voltage-clamp based electrophysiological method; format: cell-based, Oocyte; procedure, shortened: as §1
[17] = biological target: Neuronal acetylcholine receptor; alpha4/beta4 (Homo sapiens, UniProt P30926+P43681); experiment: Inhibition of human alpha4beta4 nAChR expressed in xenopus oocytes assessed as inhibition of Ach- induced response at -70 mV holding potential and measured for 1 to 5 days in presence of Ach stimulation by voltage-clamp based electrophysiological method; format: cell-based, Oocyte; procedure, shortened: as §1
[18] = biological target: Nicotinic acetylcholine receptor alpha6/alpha3/beta4 (Homo sapiens, UniProt P30926+P32297+Q15825); experiment: Inhibition of human alpha6/alpha3beta4 nAChR expressed in xenopus oocytes assessed as inhibition of Ach- induced response at -70 mV holding potential and measured for 1 to 5 days in presence of Ach stimulation by voltage-clamp based electrophysiological method; format: cell-based, Oocyte; procedure, shortened: as §1
[19] = biological target: Neuronal acetylcholine receptor; alpha4/beta4 (Rattus norvegicus, UniProt P09483+P12392); experiment: Inhibition of rat alpha4beta4 nAChR expressed in xenopus oocytes assessed as inhibition of Ach- induced response at -70 mV holding potential and measured for 1 to 5 days in presence of Ach stimulation by voltage-clamp based electrophysiological method; format: cell-based, Oocyte; procedure, shortened: as §1
Chain of Neuronal acetylcholine receptor; alpha4/beta4 (Rattus norvegicus, UniProt P09483+P12392) (P09483 whole entry): as the sequence (P09483 whole entry) above
Chain of Neuronal acetylcholine receptor; alpha4/beta4 (Rattus norvegicus, UniProt P09483+P12392) (P12392 whole entry): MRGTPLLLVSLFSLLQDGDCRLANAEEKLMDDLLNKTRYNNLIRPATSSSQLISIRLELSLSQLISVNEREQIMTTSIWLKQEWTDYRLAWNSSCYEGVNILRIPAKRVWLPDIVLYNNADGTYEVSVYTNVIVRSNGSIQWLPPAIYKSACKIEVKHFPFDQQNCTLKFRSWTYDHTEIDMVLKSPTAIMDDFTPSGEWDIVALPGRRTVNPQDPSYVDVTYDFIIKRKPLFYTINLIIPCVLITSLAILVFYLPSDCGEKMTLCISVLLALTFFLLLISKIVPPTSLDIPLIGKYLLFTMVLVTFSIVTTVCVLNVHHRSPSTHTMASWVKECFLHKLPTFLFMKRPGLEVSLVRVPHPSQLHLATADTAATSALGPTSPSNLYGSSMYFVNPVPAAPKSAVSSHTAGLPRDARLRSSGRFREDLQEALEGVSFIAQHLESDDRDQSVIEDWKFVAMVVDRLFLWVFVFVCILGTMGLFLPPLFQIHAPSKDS

[20] = biological target: Neuronal acetylcholine receptor; alpha3/beta4 (Homo sapiens, UniProt P30926+P32297); experiment: Inhibition of human alpha3beta4 nAChR expressed in xenopus oocytes assessed as inhibition of Ach- induced response at -70 mV holding potential and measured for 1 to 5 days in presence of Ach stimulation by voltage-clamp based electrophysiological method; format: cell-based, Oocyte; procedure, shortened: as §1
[21] = biological target: Neuronal acetylcholine receptor subunit alpha-7 (Homo sapiens, UniProt P36544); experiment: Inhibition of human alpha7 nAChR expressed in xenopus oocytes assessed as inhibition of Ach- induced response at -70 mV holding potential and measured for 1 to 5 days in presence of Ach stimulation by voltage-clamp based electrophysiological method; format: cell-based, Oocyte; procedure, shortened: as §1
Chain of Neuronal acetylcholine receptor subunit alpha-7 (Homo sapiens, UniProt P36544) (P36544 whole entry): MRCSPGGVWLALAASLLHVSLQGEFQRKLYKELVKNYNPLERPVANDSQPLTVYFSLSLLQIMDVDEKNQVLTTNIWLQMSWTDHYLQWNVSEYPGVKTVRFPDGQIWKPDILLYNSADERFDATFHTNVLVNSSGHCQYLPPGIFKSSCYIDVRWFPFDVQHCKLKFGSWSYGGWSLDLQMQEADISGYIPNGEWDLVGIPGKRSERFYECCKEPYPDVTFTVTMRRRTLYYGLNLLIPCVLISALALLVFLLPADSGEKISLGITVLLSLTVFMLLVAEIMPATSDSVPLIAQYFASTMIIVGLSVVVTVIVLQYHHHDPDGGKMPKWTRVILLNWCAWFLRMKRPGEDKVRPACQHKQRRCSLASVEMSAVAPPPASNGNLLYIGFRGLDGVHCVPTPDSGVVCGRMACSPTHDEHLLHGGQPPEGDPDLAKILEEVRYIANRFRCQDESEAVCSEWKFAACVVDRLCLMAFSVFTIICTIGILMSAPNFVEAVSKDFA

C[C@@H](O)[C@@H]1NC(=O)[C@H]2NC(=O)[C@H](NC(=O)CN)CSSC[C@H](NC(=O)[C@H](CCCNC(=N)N)NC(=O)[C@@H]3CCCN3C(=O)[C@H](CC(=O)O)NC1=O)C(=O)N[C@@H](CCCNC(=N)N)C(=O)N[C@@H](Cc1ccc(O)c(I)c1)C(=O)N[C@@H](CCCN)C(=O)N[C@H](C(=O)N[C@H](CC(=O)N[C@@H](CCCNC(N)=O)C(=O)O)Cc1ccc(O)cc1)CSSC2(C)C
pIC50 [1]: 9.59

C[C@@H](O)[C@@H]1NC(=O)[C@H]2NC(=O)[C@H](NC(=O)CN)CSSC[C@H](NC(=O)[C@H](CCCNC(=N)N)NC(=O)[C@@H]3CCCN3C(=O)[C@H](CC(=O)O)NC1=O)C(=O)N[C@@H](CCCNC(=N)N)C(=O)N[C@@H](Cc1ccc(O)c(I)c1)C(=O)N[C@@H](CCCN)C(=O)N[C@H](C(=O)N[C@H](CC(=O)N[C@@H](CCCNC(=N)N)C(=O)O)Cc1ccc(O)cc1)CSSC2(C)C
pIC50 [2]: < 5.00
pIC50 [3]: < 5.00
pIC50 [4]: < 5.00
pIC50 [5]: < 5.00
pIC50 [6]: < 5.00
pIC50 [7]: < 5.00
pIC50 [1]: 10.30
Activity (Mus musculus): Active
pIC50 [8]: < 5.00
pIC50 [9]: 9.41
pIC50 [10]: < 5.00
pIC50 [11]: < 5.00
pIC50 [12]: < 5.00
pIC50 [13]: < 5.00
pIC50 [14]: < 5.00
pIC50 [15]: < 6.48
pIC50 [16]: < 5.00
pIC50 [17]: < 5.00
pIC50 [18]: < 5.00
pIC50 [19]: < 5.00
pIC50 [20]: < 5.00
pIC50 [21]: 6.94

C[C@@H](O)[C@@H]1NC(=O)[C@@H]2CSSC[C@@H](C(=O)N[C@@H](Cc3ccc(O)cc3)C(=O)O)NC(=O)[C@H](CCC(N)=O)NC(=O)[C@H](Cc3ccc(O)c(I)c3)NC(=O)[C@H](CCCNC(N)=O)NC(=O)[C@@H](NC(=O)[C@H](CCCNC(=N)N)NC(=O)[C@@H]3CCCN3C(=O)[C@H](CC(=O)O)NC1=O)C(C)(C)SSC[C@@H](NC(=O)CN)C(=O)N2
pIC50 [1]: < 6.00

N=C(N)NCCC[C@H](NC(=O)[C@@H]1CSSC[C@@H]2NC(=O)[C@@H](NC(=O)CN)CSSC[C@H](NC(=O)[C@H](CCCNC(=N)N)NC(=O)[C@@H]3CCCN3C(=O)[C@H](CC(=O)O)NC(=O)[C@H](CO)NC2=O)C(=O)N[C@@H](CCCNC(N)=O)C(=O)N[C@@H](Cc2ccc(O)cc2)C(=O)N[C@@H](CCCNC(=N)N)C(=O)N1)C(=O)O
pIC50 [9]: 8.83

C[C@@H](O)[C@@H]1NC(=O)[C@H]2NC(=O)[C@H](NC(=O)CN)CSSC[C@H](NC(=O)[C@H](CCCNC(=N)N)NC(=O)[C@@H]3CCCN3C(=O)[C@H](CC(=O)O)NC1=O)C(=O)N[C@@H](CCCNC(=N)N)C(=O)N[C@@H](Cc1ccc(O)c(I)c1)C(=O)N[C@@H](CCCN)C(=O)N[C@H](C(=O)N[C@H](CC(=O)N[C@@H](CCCN)C(=O)O)Cc1ccc(O)cc1)CSSC2(C)C
pIC50 [1]: 9.47

From ChEMBL document CHEMBL5214907 (J Med Chem, 2021)
